Assay results of several laboratories.
Protocols differ between the studies behind these lines. Converted amounts (≈) assume the structure as drawn.

With `CC(C)CCCCCCCCCCCCCCCc1cc(O)cc(O)c1` the IC50 was over 200 µM (Klebsiella pneumoniae; microbial growth; ATCC29665).
`N#Cc1c[nH]c2ccccc12` has an EC90 of 386 µM (Cryptosporidium parvum; parasite growth; HCT-8; 24 h, intracellular).
The IC50 of `CCC(CCCCCCCCCCc1cc(O)cc(O)c1)C(C)C` (stereo not drawn) is reported as 30.2 µM (Streptococcus pneumoniae; microbial growth).
`COC(=O)c1cc(-c2cccc(NC(=O)Nc3ccccc3F)c2)on1` has an MIC of over 64 µg/mL (Klebsiella pneumoniae; microbial growth, broth dilution; BAA1705).
`NCCc1ccc(O)cc1` has an activity vs control of 94% (Cryptosporidium parvum; parasite growth, imaging; HCT-8; 1 mM, 24 h, intracellular).
`COC(=O)c1cc(-c2cccc(NC(=S)Nc3ccc(OC)cc3)c2)on1` gave an MIC of over 64 µg/mL (Klebsiella pneumoniae; microbial growth, broth dilution; BAA1705).
For `Oc1cccc2cccnc12`, the IC50 was 49.5 µg/mL (Klebsiella pneumoniae; microbial growth, broth dilution; ATCC700603).
`CCCCCCCCCCCCCCCc1cc(O)cc(O)c1` gave an IC50 of over 200 µM (Streptococcus pneumoniae; microbial growth).
With `COC(=O)c1cc(-c2cccc(NC(=O)Nc3cc(Cl)ccc3Cl)c2)on1` the MIC was over 64 µg/mL (Klebsiella pneumoniae; microbial growth, broth dilution; BAA1705).
With `Cc1c(NN=C(C#N)C2=NC(=O)CS2)c(=O)n(-c2ccccc2)n1C` the MBC was 2 µg/mL (≈ 5.64 µM) (Klebsiella pneumoniae; microbial killing, broth dilution).
The MIC of `COC(=O)c1cc(-c2cccc(NC(=S)Nc3ccc(C#N)cc3)c2)on1` is reported as over 64 µg/mL (Klebsiella pneumoniae; microbial growth, broth dilution; BAA1705).
`CC(C)C(C)CCCCCCCCCCCc1cc(O)cc(O)c1` (stereo not drawn) has an IC50 of over 200 µM (Klebsiella pneumoniae; microbial growth; ATCC29665).
